# ChEMBL document CHEMBL1687848, “In vitro effect of qnrA1, qnrB1, and qnrS1 genes on fluoroquinolone activity against isogenic Escherichia coli isolates with mutations in gyrA and parC” (2011)
# Key:
# Assay type in all cases: functional
# [1] = system: Escherichia coli; experiment: Antibacterial activity against Escherichia coli ATCC 25922 expressing qnrB gene and pBK-QnrB1 assessed as earliest time required to resistant colonies visible one step below mutant prevention concentration
# [2] = system: Escherichia coli; experiment: Antibacterial activity against Escherichia coli ATCC 25922 by broth microdilution method
# [3] = system: Escherichia coli; experiment: Antibacterial activity against Escherichia coli ATCC 25922 expressing qnrA gene and pBK-QnrA1 by broth microdilution method
# [4] = system: Escherichia coli; experiment: Antibacterial activity against Escherichia coli ATCC 25922 harboring GyrA S83L mutant assessed as earliest time required to resistant colonies visible one step below mutant prevention concentration
# [5] = system: Escherichia coli; experiment: Antibacterial activity against Escherichia coli ATCC 25922 harboring ParC S80R mutant by broth microdilution method
# [6] = system: Escherichia coli; experiment: Antibacterial activity against Escherichia coli ATCC 25922 expressing qnrS gene and pBK-QnrS1 assessed as mutant prevention concentration
# [7] = system: Escherichia coli; experiment: Antibacterial activity against qnrA gene expressing Escherichia coli ATCC 25922 harboring GyrA S83L mutant and pBK-QnrA1 assessed as mutant prevention concentration
# [8] = system: Escherichia coli; experiment: Antibacterial activity against Escherichia coli ATCC 25922 expressing qnrA gene and pBK-QnrA1 assessed as mutant prevention concentration
# [9] = system: Escherichia coli; experiment: Antibacterial activity against Escherichia coli ATCC 25922 expressing qnrB gene and pBK-QnrB1 assessed as mutant prevention concentration
# [10] = system: Escherichia coli; experiment: Antibacterial activity against Escherichia coli ATCC 25922 harboring GyrA S83L mutant assessed as mutant prevention concentration
# [11] = system: Escherichia coli; experiment: Antibacterial activity against Escherichia coli ATCC 25922 expressing qnrS gene and pBK-QnrS1 assessed as earliest time required to resistant colonies visible one step below mutant prevention concentration
# [12] = system: Escherichia coli; experiment: Antibacterial activity against Escherichia coli ATCC 25922 expressing qnrA gene and pBK-QnrA1 assessed as earliest time required to resistant colonies visible one step below mutant prevention concentration
# [13] = system: Escherichia coli; experiment: Antibacterial activity against qnrS gene expressing Escherichia coli ATCC 25922 harboring ParC S80R mutant, ParC S80R mutant and pBK-QnrS1 by broth microdilution method
# [14] = system: Escherichia coli; experiment: Antibacterial activity against qnrB gene expressing Escherichia coli ATCC 25922 harboring ParC S80R mutant and pBK-QnrB1 by broth microdilution method
# [15] = system: Escherichia coli; experiment: Antibacterial activity against qnrS gene expressing Escherichia coli ATCC 25922 harboring ParC S80R mutant and pBK-QnrS1 by broth microdilution method
# [16] = system: Escherichia coli; experiment: Antibacterial activity against qnrA gene expressing Escherichia coli ATCC 25922 harboring GyrA S83L mutant and pBK-QnrA1 assessed as earliest time required to resistant colonies visible one step below mutant prevention concentration
# [17] = system: Escherichia coli; experiment: Antibacterial activity against qnrB gene expressing Escherichia coli ATCC 25922 harboring ParC S80R mutant, ParC S80R mutant and pBK-QnrB1 by broth microdilution method
# [18] = system: Escherichia coli; experiment: Antibacterial activity against Escherichia coli ATCC 25922 expressing qnrS gene and pBK-QnrS1 by broth microdilution method
# [19] = system: Escherichia coli; experiment: Antibacterial activity against qnrS gene expressing Escherichia coli ATCC 25922 harboring GyrA S83L mutant and pBK-QnrS1 assessed as mutant prevention concentration
# [20] = system: Escherichia coli; experiment: Antibacterial activity against qnrS gene expressing Escherichia coli ATCC 25922 harboring GyrA S83L mutant and pBK-QnrS1 by broth microdilution method
# [21] = system: Escherichia coli; experiment: Antibacterial activity against qnrA gene expressing Escherichia coli ATCC 25922 harboring GyrA S83L mutant and pBK-QnrA1 assessed as resistant colonies recovered one step below mutant prevention concentration
# Method in brief: (§1)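 Resistant colonies recovered from Mueller-Hinton plates one concentration step below the MPC for each fluoroquinolone were retested for MIC. Mutants taken from plated concentrations closest to the MPC had the QRDRs of gyrA and parC analysed.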
# [22] = system: Escherichia coli; experiment: Antibacterial activity against Escherichia coli ATCC 25922 harboring GyrA S83L mutant by broth microdilution method
# [23] = system: Escherichia coli; experiment: Antibacterial activity against Escherichia coli ATCC 25922 harboring GyrA S83L mutant assessed as resistant colonies recovered one step below mutant prevention concentration; method in brief: as §1
# [24] = system: Escherichia coli; experiment: Antibacterial activity against Escherichia coli ATCC 25922 assessed as earliest time required to resistant colonies visible one step below mutant prevention concentration
# [25] = system: Escherichia coli; experiment: Antibacterial activity against qnrA gene expressing Escherichia coli ATCC 25922 harboring ParC S80R mutant, ParC S80R mutant and pBK-QnrA1 by broth microdilution method
# [26] = system: Escherichia coli; experiment: Antibacterial activity against qnrB gene expressing Escherichia coli ATCC 25922 harboring GyrA S83L mutant and pBK-QnrB1 assessed as mutant prevention concentration
# [27] = system: Escherichia coli; experiment: Antibacterial activity against Escherichia coli ATCC 25922 assessed as mutant prevention concentration
# [28] = system: Escherichia coli; experiment: Antibacterial activity against qnrB gene expressing Escherichia coli ATCC 25922 harboring GyrA S83L mutant and pBK-QnrB1 by broth microdilution method
# [29] = system: Escherichia coli; experiment: Antibacterial activity against qnrA gene expressing Escherichia coli ATCC 25922 harboring GyrA S83L mutant and pBK-QnrA1 by broth microdilution method
# [30] = system: Escherichia coli; experiment: Antibacterial activity against qnrS gene expressing Escherichia coli ATCC 25922 harboring GyrA S83L mutant and pBK-QnrS1 assessed as resistant colonies recovered one step below mutant prevention concentration; method in brief: as §1
# [31] = system: Escherichia coli; experiment: Antibacterial activity against Escherichia coli ATCC 25922 expressing qnrB gene and pBK-QnrB1 by broth microdilution method
# [32] = system: Escherichia coli; experiment: Antibacterial activity against qnrA gene expressing Escherichia coli ATCC 25922 harboring ParC S80R mutant and pBK-QnrA1 by broth microdilution method
# [33] = system: Escherichia coli; experiment: Antibacterial activity against qnrB gene expressing Escherichia coli ATCC 25922 harboring GyrA S83L mutant and pBK-QnrB1 assessed as earliest time required to resistant colonies visible one step below mutant prevention concentration
# [34] = system: Escherichia coli; experiment: Antibacterial activity against Escherichia coli ATCC 25922 harboring GyrA S83L mutant and ParC S80R mutant by broth microdilution method
# [35] = system: Escherichia coli; experiment: Antibacterial activity against Escherichia coli ATCC 25922 assessed as resistant colonies recovered one step below mutant prevention concentration; method in brief: as §1
# [36] = system: Escherichia coli; experiment: Antibacterial activity against qnrS gene expressing Escherichia coli ATCC 25922 harboring GyrA S83L mutant and pBK-QnrS1 assessed as earliest time required to resistant colonies visible one step below mutant prevention concentration
# [37] = system: Escherichia coli; experiment: Antibacterial activity against Escherichia coli ATCC 25922 expressing qnrA gene and pBK-QnrA1 assessed as resistant colonies recovered one step below mutant prevention concentration; method in brief: as §1
# [38] = system: Escherichia coli; experiment: Antibacterial activity against Escherichia coli ATCC 25922 expressing qnrS gene and pBK-QnrS1 assessed as resistant colonies recovered one step below mutant prevention concentration; method in brief: as §1
# [39] = system: Escherichia coli; experiment: Antibacterial activity against Escherichia coli ATCC 25922 expressing qnrB gene and pBK-QnrB1 assessed as resistant colonies recovered one step below mutant prevention concentration; method in brief: as §1
# [40] = system: Escherichia coli; experiment: Antibacterial activity against qnrB gene expressing Escherichia coli ATCC 25922 harboring GyrA S83L mutant and pBK-QnrB1 assessed as resistant colonies recovered one step below mutant prevention concentration; method in brief: as §1
structure (smiles),measurement,setting,value
C[C@H]1COc2c(N3CCN(C)CC3)c(F)cc3c(=O)c(C(=O)O)cn1c23.C[C@H]1COc2c(N3CCN(C)CC3)c(F)cc3c(=O)c(C(=O)O)cn1c23.O [LEVOFLOXACIN],Time,[1],48 h
same,MBC,[2],0.03 µg/mL
same,MBC,[3],0.5 µg/mL
same,Time,[4],24 h
same,MBC,[5],0.008 µg/mL
same,Activity,[6],4 µg/mL
same,Activity,[7],32 µg/mL
same,Activity,[8],8 µg/mL
same,Activity,[9],4 µg/mL
same,Activity,[10],4 µg/mL
same,Time,[11],24 h
same,Time,[12],24 h
same,MBC,[13],4 µg/mL
same,MIC,[13],4 µg/mL
same,MBC,[14],0.5 µg/mL
same,MIC,[14],0.25 µg/mL
same,MBC,[15],0.25 µg/mL
same,MIC,[15],0.25 µg/mL
same,Time,[16],24 h
same,MBC,[17],1 µg/mL
same,MBC,[18],0.5 µg/mL
same,MIC,[18],0.125 µg/mL
same,Activity,[19],16 µg/mL
same,MBC,[20],2 µg/mL
same,MIC,[21],2 µg/mL
same,MBC,[22],0.25 µg/mL
same,MIC,[22],0.125 µg/mL
same,MIC,[23],2 µg/mL
same,Time,[24],48 h
same,MBC,[25],4 µg/mL
same,MIC,[25],2 µg/mL
same,Activity,[26],16 µg/mL
same,Activity,[27],2 µg/mL
same,MBC,[28],0.5 µg/mL
same,MIC,[28],0.25 µg/mL
same,MBC,[29],0.5 µg/mL
same,MIC,[30],4 µg/mL
same,MBC,[31],0.25 µg/mL
same,MBC,[32],0.5 µg/mL
same,MIC,[32],0.25 µg/mL
same,Time,[33],72 h
same,MBC,[34],0.25 µg/mL
same,MIC,[34],0.25 µg/mL
same,MIC,[35],0.125 µg/mL
same,Time,[36],96 h
COc1c(N2C[C@@H]3CCCN[C@@H]3C2)c(F)cc2c(=O)c(C(=O)O)cn(C3CC3)c12 [MOXIFLOXACIN],Time,[1],24 h
same,MBC,[2],0.015 µg/mL
same,MIC,[2],0.008 µg/mL
same,MIC,[37],0.5 µg/mL
same,MBC,[3],0.5 µg/mL
same,MIC,[3],0.25 µg/mL
same,Time,[4],24 h
same,MBC,[5],0.008 µg/mL
same,MIC,[5],0.008 µg/mL
same,MIC,[38],0.5 µg/mL
same,Activity,[6],4 µg/mL
same,Activity,[7],16 µg/mL
same,Activity,[8],8 µg/mL
same,Activity,[9],4 µg/mL
same,Activity,[10],4 µg/mL
same,Time,[11],24 h
same,Time,[12],24 h
same,MBC,[13],4 µg/mL
same,MBC,[14],0.5 µg/mL
same,MIC,[14],0.5 µg/mL
same,MBC,[15],0.5 µg/mL
same,MIC,[15],0.25 µg/mL
same,Time,[16],24 h
same,MBC,[17],2 µg/mL
same,MIC,[17],1 µg/mL
same,MBC,[18],0.25 µg/mL
same,MIC,[18],0.25 µg/mL
same,Activity,[19],32 µg/mL
same,MIC,[39],0.5 µg/mL
same,MBC,[20],2 µg/mL
same,MIC,[20],1 µg/mL
same,MBC,[22],0.125 µg/mL
same,MIC,[23],1 µg/mL
same,Time,[24],48 h
same,MBC,[25],4 µg/mL
same,Activity,[26],32 µg/mL
same,Activity,[27],2 µg/mL
same,MBC,[28],0.5 µg/mL
same,MIC,[28],0.5 µg/mL
same,MBC,[29],0.5 µg/mL
same,MIC,[29],0.5 µg/mL
same,MIC,[40],1 µg/mL
same,MIC,[30],1 µg/mL
same,MBC,[31],1 µg/mL
same,MIC,[31],0.25 µg/mL
same,MBC,[32],0.5 µg/mL
same,MIC,[32],0.5 µg/mL
same,Time,[33],24 h
same,MBC,[34],0.25 µg/mL
same,MIC,[34],0.25 µg/mL
same,Time,[36],24 h
